Test results taken from ChEMBL document CHEMBL1135890, “Structure-activity relationships of 2'-fluoro-2',3'-unsaturated D-nucleosides as anti-HIV-1 agents” (J Med Chem, 2002).

What was measured:
[1] = substrate: Nc1ncnc2c1ncn2C1OC(CO)C=C1O; assay: (§1) Michaelis constant was determined against mammalian Adenosine deaminase
In short: (§2)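 Calf intestinal mucosa adenosine deaminase (EC 3.5.4.4), 0.15–0.24 unit depending on substrate. Substrate 15–200 μM in phosphate buffer pH 7.4 at 25 °C. Deamination followed by UV absorbance at 265 nm. Each reaction medium was checked by TLC or UV to confirm the deaminated substrate was the sole product.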

[2] = substrate: Nc1ncnc2c1ncn2[C@@H]1O[C@H](CO)C=C1F; assay: as §1; in short: as §2
[3] = substrate: Nc1ncnc2c1ncn2[C@@H]1O[C@H](CO)[C@@H](O)[C@H]1O; assay: as §1; in short: as §2

B1: Adenosine deaminase (Homo sapiens), P00813 (protein)
chain: MAQTPAFDKPKVELHVHLDGSIKPETILYYGRRRGIALPANTAEGLLNVIGMDKPLTLPDFLAKFDYYMPAIAGCREAIKRIAYEFVEMKAKEGVVYVEVRYSPHLLANSKVEPIPWNQAEGDLTPDEVVALVGQGLQEGERDFGVKARSILCCMRHQPNWSPKVVELCKKYQQQTVVAIDLAGDETIPGSSLLPGHVQAYQEAVKSGIHRTVHAGEVGSAEVVKEAVDILKTERLGHGYHTLEDQALYNRLRQENMHFEICPWSSYLTGAWKPDTEHAVIRLKNDQANYSLNTDDPLIFKSTLDTDYQMTKRDMGFTEEEFKRLNINAAKSSFLPEDEKRELLDLLYKAYGMPPSASAGQNL
Km [1]: 30 µM | Km [2]: 23 µM | Km [3]: 5 µM
